Tests used:
[1] = Drug metabolism in human liver microsomes assessed as compound level by measuring LC-MS area of metabolite-M1 at 3 uM in presence of NADPH incubated for 60 mins by UPLC-UV/QTOF MS analysis; assay type: ADME, Microsome; conditions: 1 h
Procedure, shortened: (§1)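 Each incubation held liver microsomes (human, monkey, dog, rat or mouse) at 0.5 mg/mL with 3.0 μM compound in 100 mM potassium phosphate, pH 7.4. After 3 min prewarming at 37 °C, the reaction was started with 1 mM NADPH. It was stopped at 60 min with ice-cold acetonitrile. Parent remaining and metabolites were judged from relative UV area.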

[2] = Half life in Sprague-Dawley rat at 20 mg/kg, po dosed as single administration; assay type: ADME, organism-based; conditions: in vivo
[3] = Tmax in Sprague-Dawley rat at 20 mg/kg, po dosed as single administration; assay type: ADME, organism-based; conditions: in vivo
[4] = Oral bioavailability in Sprague-Dawley rat at 20 mg/kg dosed as single administration; assay type: ADME, organism-based; conditions: in vivo
[5] = Half life in Sprague-Dawley rat at 2 mg/kg, iv dosed as single administration; assay type: ADME, organism-based; conditions: in vivo
[6] = AUC (0 to t) in Sprague-Dawley rat at 2 mg/kg, iv dosed as single administration; assay type: ADME, organism-based; conditions: in vivo
[7] = Drug metabolism in human liver microsomes assessed as compound level by measuring LC-MS area at 3 uM in presence of NADPH incubated for 60 mins by UPLC-UV/QTOF MS analysis; assay type: ADME, Microsome; conditions: 1 h; procedure, shortened: as §1
[8] = Drug metabolism in monkey liver microsomes assessed as compound level by measuring LC-MS area at 3 uM in presence of NADPH incubated for 60 mins by UPLC-UV/QTOF MS analysis; assay type: ADME, Macaca mulatta, Microsome; conditions: rhesus monkey, 1 h; procedure, shortened: as §1
[9] = Drug metabolism in monkey liver microsomes assessed as compound level by measuring LC-MS area of metabolite-M1 at 3 uM in presence of NADPH incubated for 60 mins by UPLC-UV/QTOF MS analysis; assay type: ADME, Macaca mulatta, Microsome; conditions: rhesus monkey, 1 h; procedure, shortened: as §1
[10] = Drug metabolism in dog liver microsomes assessed as compound level by measuring LC-MS area at 3 uM in presence of NADPH incubated for 60 mins by UPLC-UV/QTOF MS analysis; assay type: ADME, Canis lupus familiaris, Microsome; conditions: 1 h; procedure, shortened: as §1
[11] = Drug metabolism in dog liver microsomes assessed as compound level by measuring LC-MS area of metabolite-M1 at 3 uM in presence of NADPH incubated for 60 mins by UPLC-UV/QTOF MS analysis; assay type: ADME, Canis lupus familiaris, Microsome; conditions: 1 h; procedure, shortened: as §1
[12] = Drug metabolism in mouse liver microsomes assessed as compound level by measuring LC-MS area at 3 uM in presence of NADPH incubated for 60 mins by UPLC-UV/QTOF MS analysis; assay type: ADME, Microsome; conditions: 1 h; procedure, shortened: as §1
[13] = Drug metabolism in mouse liver microsomes assessed as compound level by measuring LC-MS area of metabolite-M1 at 3 uM in presence of NADPH incubated for 60 mins by UPLC-UV/QTOF MS analysis; assay type: ADME, Microsome; conditions: 1 h; procedure, shortened: as §1
[14] = Drug metabolism in mouse liver microsomes assessed as compound level by measuring LC-MS area of metabolite-M2 at 3 uM in presence of NADPH incubated for 60 mins by UPLC-UV/QTOF MS analysis; assay type: ADME, Microsome; conditions: 1 h; procedure, shortened: as §1
[15] = Drug metabolism in human liver microsomes assessed as compound level by measuring UV-area at 3 uM in presence of NADPH incubated for 60 mins by UPLC-UV/QTOF MS analysis; assay type: ADME, Microsome; conditions: 1 h; procedure, shortened: as §1
[16] = Drug metabolism in human liver microsomes assessed as compound level by measuring UV-area of metabolite-M1 at 3 uM in presence of NADPH incubated for 60 mins by UPLC-UV/QTOF MS analysis; assay type: ADME, Microsome; conditions: 1 h; procedure, shortened: as §1
[17] = Drug metabolism in monkey liver microsomes assessed as compound level by measuring UV-area of metabolite-M1 at 3 uM in presence of NADPH incubated for 60 mins by UPLC-UV/QTOF MS analysis; assay type: ADME, Macaca mulatta, Microsome; conditions: rhesus monkey, 1 h; procedure, shortened: as §1
[18] = Drug metabolism in dog liver microsomes assessed as compound level by measuring UV-area at 3 uM in presence of NADPH incubated for 60 mins by UPLC-UV/QTOF MS analysis; assay type: ADME, Canis lupus familiaris, Microsome; conditions: 1 h; procedure, shortened: as §1
[19] = Drug metabolism in rat liver microsomes assessed as compound level by measuring UV-area at 3 uM in presence of NADPH incubated for 60 mins by UPLC-UV/QTOF MS analysis; assay type: ADME, Microsome; conditions: 1 h; procedure, shortened: as §1
[20] = Drug metabolism in rat liver microsomes assessed as compound level by measuring UV-area of metabolite-M1 at 3 uM in presence of NADPH incubated for 60 mins by UPLC-UV/QTOF MS analysis; assay type: ADME, Microsome; conditions: 1 h; procedure, shortened: as §1
[21] = Drug metabolism in mouse liver microsomes assessed as compound level by measuring UV-area at 3 uM in presence of NADPH incubated for 60 mins by UPLC-UV/QTOF MS analysis; assay type: ADME, Microsome; conditions: 1 h; procedure, shortened: as §1
[22] = Drug metabolism in mouse liver microsomes assessed as compound level by measuring UV-area of metabolite-M2 at 3 uM in presence of NADPH incubated for 60 mins by UPLC-UV/QTOF MS analysis; assay type: ADME, Microsome; conditions: 1 h; procedure, shortened: as §1
[23] = Drug metabolism in human liver microsomes at 3 uM in presence of NADPH incubated for 60 mins by UPLC-UV/QTOF MS analysis relative to control; assay type: ADME, Microsome; conditions: read-out: Drug metabolism; procedure, shortened: as §1
[24] = Drug metabolism in monkey liver microsomes at 3 uM in presence of NADPH incubated for 60 mins by UPLC-UV/QTOF MS analysis relative to control; assay type: ADME, Macaca mulatta, Microsome; conditions: rhesus monkey, read-out: Drug metabolism; procedure, shortened: as §1
[25] = Drug metabolism in dog liver microsomes at 3 uM in presence of NADPH incubated for 60 mins by UPLC-UV/QTOF MS analysis relative to control; assay type: ADME, Canis lupus familiaris, Microsome; conditions: read-out: Drug metabolism; procedure, shortened: as §1
[26] = Drug metabolism in rat liver microsomes at 3 uM in presence of NADPH incubated for 60 mins by UPLC-UV/QTOF MS analysis relative to control; assay type: ADME, Microsome; conditions: read-out: Drug metabolism; procedure, shortened: as §1
[27] = Drug metabolism in mouse liver microsomes at 3 uM in presence of NADPH incubated for 60 mins by UPLC-UV/QTOF MS analysis relative to control; assay type: ADME, Microsome; procedure, shortened: as §1
[28] = Drug level in Sprague-Dawley rat liver at 20 mg/kg, po dosed as single administration measured up to 24 hrs; assay type: ADME, organism-based; conditions: in vivo
[29] = Drug level in CD1 mouse liver at 20 mg/kg, po dosed as single administration measured up to 24 hrs; assay type: ADME, organism-based; conditions: in vivo
Procedure, shortened: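 ICR (CD-1) mice were dosed orally at 20 mg/kg. At set times (1, 3, 8 and 24 h), blood was taken from the heart and portal vein under isoflurane anesthesia and spun to plasma. Livers were removed after portal vein perfusion, rinsed in saline, weighed and homogenized in saline (5 mL/g). Samples were analysed by UPLC–MS/MS in positive electrospray mode.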

[30] = Cytotoxicity in human HepG2.2.15 cells assessed as reduction in cell viability incubated for 8 days by MTT assay; assay type: cell-based, HepG2 2.2.15
Procedure, shortened: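 This was run in the same 8-day HepG2.2.15 cultures. After the medium was removed, MTT was added (final 2.5 mg/mL) for 1 h at 37 °C. Cells were lysed in 10% SDS/50% DMF, pH 7.2, and OD was read at 570 nm to give % cell death. CC50 was averaged with SD from at least two independent determinations.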

Hepatitis B virus = assay: Antiviral activity against HBV infected in human HepG2.2.15 cells assessed as reduction in cytoplasmic HBV-DNA replication incubated for 8 days by real-time PCR analysis; assay type: functional, organism-based; conditions: HepG2 2.2.15, 192 h

`Cc1cc(-c2ccc(F)nc2F)nn(Cc2ccc(Cl)cc2)c1=O` gave an Activity [1] of 2.64 ×10³ No_unit, a half-life [2] of 2.96 h and a Tmax [3] of 0.25 h. It also gave a bioavailability [4] of 25.3%, a t1/2 [5] of 2.03 h and an AUC(0-t) [6] of 428 ng·h/mL. It also gave an Activity [7] of 13.5 ×10³ No_unit, an Activity [8] of 5.42 ×10³ No_unit and an Activity [9] of 8.3 ×10³ No_unit. For the same compound, the Activity [10] was 3.09 ×10³ No_unit, the Activity [11] was 5.97 ×10³ No_unit and the Activity [12] was 1 ×10³ No_unit. For the same compound, the Activity [13] was 10.3 ×10³ No_unit, the Activity [14] was 0.79 ×10³ No_unit and the Activity [15] was 82 ×10³ No_unit. It also gave an Activity [16] of 51.3 ×10³ No_unit, an Activity [17] of 113 ×10³ No_unit and an Activity [18] of 26.3 ×10³ No_unit. For the same compound, the Activity [19] was 44.8 ×10³ No_unit, the Activity [20] was 56.7 ×10³ No_unit and the Activity [21] was under 5 ×10³ No_unit. The Activity [22] was 15.4 ×10³ No_unit, the metabolised at 1 h, 3 µM [23] was 34% and the metabolised at 1 h, 3 µM [24] was 73%. For the same compound, the metabolised at 1 h, 3 µM [25] was 79%, the metabolised at 1 h, 3 µM [26] was 64% and the metabolised at 1 h, 3 µM [27] was over 95%. For the same compound, the Drug uptake [28] was “Not Active”, the Drug uptake [29] was “Not Active” and the CC50 at 192 h [30] was 83.8 µM. It also gave an IC50 (Hepatitis B virus) of 0.098 µM.
